Compound activity (PubChem)
Apaf-1 inh – inhibitors of human Apaf-1 apoptosome, primary screen, biochemical, DEVD-Rh110 fluorescence, uHTS | inhibition, % at 20 µM | Apoptotic protease-activating factor 1 (Homo sapiens), O14727 | 330,000 compounds, 0.71% hits | reconstituted apoptosome caspase-3 activity; active means inhibition of at least 40% at 20 µM
Target sequence (O14727 whole entry, looked up): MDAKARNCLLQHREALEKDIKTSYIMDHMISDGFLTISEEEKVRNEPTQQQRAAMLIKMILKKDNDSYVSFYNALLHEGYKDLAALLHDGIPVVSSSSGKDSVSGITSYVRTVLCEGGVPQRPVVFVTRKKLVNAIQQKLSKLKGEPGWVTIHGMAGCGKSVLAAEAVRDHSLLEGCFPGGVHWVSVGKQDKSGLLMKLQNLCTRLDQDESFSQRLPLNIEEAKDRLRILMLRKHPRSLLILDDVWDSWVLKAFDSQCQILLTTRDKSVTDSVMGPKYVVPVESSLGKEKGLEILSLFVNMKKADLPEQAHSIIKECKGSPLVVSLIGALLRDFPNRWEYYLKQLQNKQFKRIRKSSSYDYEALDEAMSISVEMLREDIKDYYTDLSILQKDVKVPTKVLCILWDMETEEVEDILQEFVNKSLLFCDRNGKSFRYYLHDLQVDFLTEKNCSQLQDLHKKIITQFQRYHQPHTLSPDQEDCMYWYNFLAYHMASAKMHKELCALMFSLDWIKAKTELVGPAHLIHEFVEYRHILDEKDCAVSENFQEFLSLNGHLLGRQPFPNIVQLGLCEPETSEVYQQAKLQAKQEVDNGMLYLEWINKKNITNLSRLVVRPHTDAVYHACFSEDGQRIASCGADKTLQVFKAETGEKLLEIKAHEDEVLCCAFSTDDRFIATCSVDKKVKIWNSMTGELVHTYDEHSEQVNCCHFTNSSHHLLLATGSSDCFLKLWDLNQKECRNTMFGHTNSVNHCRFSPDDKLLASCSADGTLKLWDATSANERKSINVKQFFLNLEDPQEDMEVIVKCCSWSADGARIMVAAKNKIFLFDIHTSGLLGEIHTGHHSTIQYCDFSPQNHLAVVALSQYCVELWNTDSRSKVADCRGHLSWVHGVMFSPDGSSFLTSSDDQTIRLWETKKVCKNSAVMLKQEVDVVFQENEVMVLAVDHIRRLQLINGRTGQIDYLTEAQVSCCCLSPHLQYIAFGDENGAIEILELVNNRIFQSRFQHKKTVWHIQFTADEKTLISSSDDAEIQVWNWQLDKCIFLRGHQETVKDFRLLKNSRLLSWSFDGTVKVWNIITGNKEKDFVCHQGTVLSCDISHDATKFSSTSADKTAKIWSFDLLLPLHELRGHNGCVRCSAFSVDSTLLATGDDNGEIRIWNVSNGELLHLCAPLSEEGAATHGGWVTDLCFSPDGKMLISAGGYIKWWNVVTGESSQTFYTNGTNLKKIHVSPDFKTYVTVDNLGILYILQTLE
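System – cell-free apoptosome with Apaf-1, procaspase-3 and caspase-9 · Buffer or medium – pH 7.5 Hepes buffer with CHAPS, BSA, DTT · Also added – cytochrome c with DEVD-Rh110 · Times – 30 min compound preincubation, 50 min activation, room temperature · Technique – Rh110 fluorescence intensity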
MEKK2 WT-MEK5 – modulators of MEK5 binding to wildtype MEKK2, primary screen, biochemical, multiplex bead flow cytometry, Alexa488-MEK5. Alexa488-MEK5 binding to MEKK2 WT; actives lie on both sides. binding response (% of control), % at 10 µM. 290,000 compounds, 1.1% hits; in the data active means binding response below about 67% or above about 130%
MEKK2 mut-MEK5 – MEK5 binding signal on mutant MEKK2 PB1, primary screen, biochemical, multiplex bead flow cytometry, Alexa488-MEK5; 290,000 compounds, 0.35% hits; Alexa488-MEK5 binding to MEKK2 mutant; AID 1530, 2009; percent response, % at 10 µM; in the data active means percent response above about 24%, passing the limit was not always enough
MEKK3 PB1 HTS – modulators of MEKK3-MEK5 PB1 binding, primary screen, biochemical, wildtype MEKK3, multiplex bead flow cytometry, Alexa488-MEK5. Mitogen-activated protein kinase kinase kinase 3 (Homo sapiens), Q99759. binding response (% of control), % at 10 µM. 290,000 compounds, 1.4% hits. bead-based flow cytometry, Alexa488-MEK5 binding to MEKK3; actives lie on both sides; 0 = blocked by unlabeled MEK5, 100 = vehicle;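 active means binding response more than 3 SD above or below the average of its plate-row segment, actives on both sides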;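 further: Alexa488 bead fluorescence after subtracting the streptavidin-only scavenger bead signal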
UBC13 inh – UBC13 polyubiquitin chain formation inhibitors, primary screen, biochemical, TR-FRET, uHTS. Ubiquitin-conjugating enzyme E2 N (Homo sapiens), P61088. inhibition, % at 20 µM. 330,000 compounds, 0.47% hits. AID 485273, 2010; in the data active means inhibition above about 45%, passing the limit was not always enough
PREPL inh – PREPL enzyme inhibitors, primary screen, biochemical, fluorescence polarization; AID 2751, 2010; 320,000 compounds, 0.68% hits; inhibition, % at 5.96 µM; recombinant PREPL, fluorescence polarization activity-based probe
MEKK2wt confirm – modulators of MEK5 binding to wildtype MEKK2, confirmation, biochemical, single concentration, multiplex bead flow cytometry | shares compounds with MEKK3 PB1 HTS | Alexa488-MEK5 binding to MEKK2 WT; actives lie on both sides | binding response (% of control), % at 10 µM | 5,900 compounds, 2.4% hits; in the data active means binding response below about 16% or above about 210%; inactive means in between
MEKK2mut-MEK5 – mutant MEKK2 PB1-MEK5 binding signal retest – biochemical, single concentration, multiplex bead flow cytometry, confirmation. Alexa488-MEK5 binding to MEKK2 mutant. AID 1893, 2009. shares compounds with MEKK3 PB1 HTS. 5,900 compounds, 2% hits. percent response, % at 10 µM; in the data active means percent response mostly above about 71%, no sharp cut-off; inactive means mostly below about 38%;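 further: higher means compound restores mutant binding toward wildtype level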
MEKK3-MEK5 inh – MEKK3 wild-type PB1 binding to MEK5, inhibitors, confirmation, biochemical, bead multiplex flow cytometry, single concentration, wildtype; shares compounds with MEKK3 PB1 HTS; Alexa488-MEK5 binding to MEKK3; hits give low values; binding response (% of control), % at 10 µM; 5,900 compounds, 1.8% hits; AID 1894, 2009;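 active means binding response below 72% of control, or above a set upper limit, though filed actives all read lower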
PREPL confirm – human PREPL enzyme inhibitors, confirmation, biochemical, fluorescence polarization. recombinant PREPL, fluorescence polarization activity probe. shares compounds with PREPL inh. 2,000 compounds, 67% hits. inhibition, % at 5.96 µM
Casp3 counter – CASP3 inhibitor validation, counterassay for project on UBE2N polyubiquitination blockers, biochemical, one dose. shares compounds with UBC13 inh. inhibition, % at 20 µM. Recombinant caspase-3, Caspase-Glo 3/7 luminescence, 60 min. AID 488856, 2010. 1,400 compounds, 4% hits;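 active means mean inhibition across replicates above about 26%, limit read from the data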
UBC13 conf – UBC13 polyubiquitination inhibitors, single-point retest, confirmation, biochemical, TR-FRET, single concentration; shares compounds with UBC13 inh; inhibition, % at 10 µM; 1,400 compounds, 68% hits; AID 488859, 2010; in the data active means inhibition above about 45%
Apaf-1 inh conf – Apaf-1 inhibitors, single-dose retest, confirmation, biochemical, fluorescence, DEVD-Rh110, 20 µM. inhibition, % at 20 µM. 1,800 compounds, 25% hits. shares compounds with Apaf-1 inh. reconstituted apoptosome, caspase-3 DEVD-Rh110 fluorescence. AID 504614, 2011;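 active means mean inhibition of at least 40% at 20 µM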
Rh110 quench – Rh110 fluorescence interference by putative Apaf-1 inhibitors, confirmation, artefact control for Apaf-1 inhibitor project, biochemical, 20 µM. AID 504615, 2011. 1,800 tested, under 10 active. quenched caspase reaction. activation (fluorescence interference), % at 20 µM. shares compounds with Apaf-1 inh;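 active means signal rise of 40% or more at 20 µM, treated as a fluorescence artifact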
Apaf1 inh interf – fluorescence interference of Apaf-1 inhibitor hits, dose response, artefact control for Apaf-1 inhibitor project; fluorescence interference counterscreen, Apaf-1 assay format; IC50, µM; 460 tested, under 10 active; shares compounds with Apaf-1 inh; call rule not given here
Of the large screens only hits and unclear results are named; the others gave an inactive call (follow-up assays come after a bar, where shown); [ ] = remark or other dose. Compounds with a hit are over-represented: about 3.1% of the library has one in this group of screens. Unless noted, no stated cut-off is given here; in the data, active means inhibition above about 43%; inactive means the rest.

CN1CCN(C2=C(Cl)C(=O)N(C3CCCCC3)C2=O)CC1	none
Cc1ccc(Nc2nc(N3CCOCC3)c3ccccc3n2)cc1	none
Cc1ccccc1OCc1n(CC(=O)OC2CC(C)CCC2C(C)C)c2ccccc2[n+]1C (centres undefined)	Apaf-1 inh 47.3, MEKK2 WT-MEK5 159.0, UBC13 inh 55.4 | MEKK2wt confirm inactive | MEKK2mut-MEK5 inactive | MEKK3-MEK5 inh inactive | Casp3 counter inactive | UBC13 conf 97.6 | Apaf-1 inh conf 47.7 | Rh110 quench inactive | Apaf1 inh interf inactive
CC(=O)c1ccc(OCC(=O)Nc2ccc3c(c2)CCC3)cc1	none (no result: MEKK2 WT-MEK5, MEKK2 mut-MEK5, MEKK3 PB1 HTS)
CCCCCCCCCCOC(=O)Cn1c(COc2cccc(C)c2)[n+](C)c2ccccc21	Apaf-1 inh 79.4, MEKK2 WT-MEK5 402.0, MEKK2 mut-MEK5 112.0, MEKK3 PB1 HTS 123.0, UBC13 inh 51.5 | MEKK2wt confirm 254.0 | MEKK2mut-MEK5 90.0 | MEKK3-MEK5 inh inactive | Casp3 counter inactive | UBC13 conf 67.8 | Apaf-1 inh conf 77.3 | Rh110 quench inactive | Apaf1 inh interf inactive
CCOc1cccc2sc(N(CCCN(C)C)C(=O)c3ccc(S(=O)(=O)N4CCc5ccccc5C4)cc3)nc12	Apaf-1 inh 61.7, MEKK2 WT-MEK5 200.0, MEKK2 mut-MEK5 49.0, UBC13 inh 90.8 | MEKK2wt confirm 305.0 | MEKK2mut-MEK5 126.0 | MEKK3-MEK5 inh inactive | Casp3 counter inactive | UBC13 conf 110.5 | Apaf-1 inh conf inactive | Rh110 quench inactive
CCC(C)c1ccc(NC(=S)NCc2ccccc2OC)cc1 (centres undefined)	none (no result: Apaf-1 inh, UBC13 inh, PREPL inh)
COc1ccc(-c2csc(NC(=O)CN3C(=O)CCC3=O)n2)cc1	none
COc1ccc(NC(=O)CSc2nnc(Cn3cnc4ccccc43)n2C)cc1	none
O=C(NC12CC3CC(CC(C3)C1)C2)C1CC(=O)N(c2ccc(Br)cc2)C1 (centres undefined)	none
Nc1ccc2nc(-c3cccc(-c4nc5ccc(N)cc5[nH]4)n3)[nH]c2c1	Apaf-1 inh 40.2, MEKK3 PB1 HTS 79.0[inhibitor], UBC13 inh 99.9, PREPL inh 55.6 | MEKK2wt confirm inactive | MEKK2mut-MEK5 inactive | MEKK3-MEK5 inh inactive | PREPL confirm inactive | Casp3 counter inactive | UBC13 conf 114.0 | Apaf-1 inh conf inactive | Rh110 quench inactive
Fc1ccc(-[n+]2nc(Nc3ccccc3)sc2-c2c3ccccc3cc3ccccc23)cc1	Apaf-1 inh 42.5, MEKK2 mut-MEK5 31.0 | MEKK2wt confirm inactive | MEKK2mut-MEK5 inactive | MEKK3-MEK5 inh inactive | Apaf-1 inh conf inactive | Rh110 quench inactive
CCCCCCCCCCOC(=O)Cn1c(COc2ccc(Cl)cc2)[n+](C)c2ccccc21	Apaf-1 inh 84.5, MEKK2 WT-MEK5 349.0, MEKK2 mut-MEK5 101.0, UBC13 inh 99.8 | MEKK2wt confirm inactive | MEKK2mut-MEK5 inactive | MEKK3-MEK5 inh inactive | Casp3 counter inactive | UBC13 conf 89.3 | Apaf-1 inh conf 90.4 | Rh110 quench inactive | Apaf1 inh interf inactive
Cc1ccc(-c2nc(NC(=O)c3cc(C(C)(C)C)nn3C)sc2C)cc1Cl	none
Cc1ccc(-c2csc(N3CCC[C@@H]3C(=O)NCCn3c(-c4ccncc4)nc4ccccc43)n2)cc1	none
CN(C)CCCN(C(=O)c1ccc(S(=O)(=O)N2CCCC2)cc1)c1nc2ccc(Br)cc2s1	Apaf-1 inh 53.3, MEKK2 WT-MEK5 181.0, MEKK2 mut-MEK5 30.0, UBC13 inh 70.5 | MEKK2wt confirm 234.0 | MEKK2mut-MEK5 112.0 | MEKK3-MEK5 inh inactive | Casp3 counter inactive | UBC13 conf 97.4 | Apaf-1 inh conf inactive | Rh110 quench inactive
CCCCCCCCCCOC(=O)Cn1c(COc2ccccc2)[n+](C)c2ccccc21	Apaf-1 inh 73.1, MEKK2 WT-MEK5 226.0, MEKK2 mut-MEK5 61.0, UBC13 inh 58.8 | MEKK2wt confirm 230.0 | MEKK2mut-MEK5 84.0 | MEKK3-MEK5 inh inactive | Casp3 counter inactive | UBC13 conf 69.8 | Apaf-1 inh conf 72.2 | Rh110 quench inactive | Apaf1 inh interf inactive
CCCCCCCCCCOC(=O)Cn1c(COc2ccc(OC)cc2)[n+](C)c2ccccc21	Apaf-1 inh 72.4, MEKK2 WT-MEK5 256.0, MEKK2 mut-MEK5 80.0, UBC13 inh 62.8 | MEKK2wt confirm 266.0 | MEKK2mut-MEK5 79.0 | MEKK3-MEK5 inh inactive | Casp3 counter inactive | UBC13 conf 80.9 | Apaf-1 inh conf 68.2 | Rh110 quench inactive | Apaf1 inh interf inactive
